Casp6 inh = inhibitors of human caspase-6; P55212; purified caspase-6, Z-VEID-R110 cleavage fluorescence; AID 686996; hit rate 0.53% among 350,000; inhibition, % at 12.5 µM;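 active means mean inhibition across replicates at least about 35%, with every replicate also reaching that limit, limit read from the data; inconclusive means only one of the two criteria met; inactive means neither criterion met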
Target sequence (P55212 24-179 limits assumed): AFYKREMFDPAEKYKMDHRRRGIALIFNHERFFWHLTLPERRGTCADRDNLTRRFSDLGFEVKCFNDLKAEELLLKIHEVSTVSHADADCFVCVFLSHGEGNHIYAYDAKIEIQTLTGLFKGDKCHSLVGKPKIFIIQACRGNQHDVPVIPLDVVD
Target sequence (P55212 194-293 limits assumed): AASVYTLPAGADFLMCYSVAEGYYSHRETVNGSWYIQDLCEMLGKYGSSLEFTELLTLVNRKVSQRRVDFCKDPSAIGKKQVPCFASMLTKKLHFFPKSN
DENV2 CPE rescue = inhibitors of DENV2 cytopathic effect; hit rate 1.7% among 350,000; CPE inhibition, % at 9.99 µM; DENV2-infected cells, cytopathic effect rescue, plate reader; AID 651640; in the data active means CPE inhibition above about 20%, passing the limit was not always enough; inconclusive means no clear call, values can overlap the other calls; tested in BHK-21 cells
CaV13 ICDI inh = Disruptors of the CACNA1D IQ motif to Ca2+-dependent inactivation inhibitor domain association, primary screening, Förster resonance energy transfer in intact living …; HEK cells, CFP/YFP FRET ICDI-IQ, plate reader, 10 min; percent FRET-ratio fall versus neutral wells; hit rate 0.098% among 340,000; AID 743397; inhibition, % at 12.3 µM;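 active means mean replicate inhibition of at least 30% and at least 1% of replicates passing that level; inconclusive means only one of the two criteria is met; inactive means neither criterion is met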
Xi reactivation = activators of X-chromosome reactivation in mouse fibroblasts; XiGFP mouse fibroblasts, % GFP-positive cells imaging, 3 d; cells co-treated with 5-aza-dC sensitizer; scaled so ellipticine positive control = 100%; activation, % at 7.58 µM; hit rate 0.055% among 360,000; AID 743238;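 active means mean normalized replicate activation at least 10% and every replicate at or above 10%; inconclusive means only one of the two criteria met; inactive means mean below 10% and not all replicates reach 10%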
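material = 68-5-11 XiGFP fibroblast line | medium = DMEM plus 5-aza-dC sensitizer | schedule = 3 days compound exposure | benchmarks = positive control ellipticine, 6 µM final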
FN deposit inh = fibronectin deposition inhibition. AH1F fibroblasts, Alexa488-fibronectin deposition fluorescence, overnight. inhibition, % at 12.6 µM. hit rate 0.086% among 350,000. AID 743247;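 active means mean inhibition across replicates of 30% or more, regardless of how many single replicates reach that level; inconclusive means mean under 30% yet at least half of replicates reach 30%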
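Material – AH1F fibroblast monolayer, labelled fibronectin deposition · Reagent – labelled fibronectin 24 nM · Timing – 1 h adhesion, overnight exposure · Measured by – fluorescence at 485 nm excitation, 525 nm emission · Read-out – inhibition of fibronectin deposition signal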
A number is an active result; - = inactive; ? = inconclusive; . = no result given; ! = not active in a repeat. An excerpt weighted towards active compounds, which were near 2% of everything screened.

SMILES	Casp6 inh	DENV2 CPE rescue	CaV13 ICDI inh	Xi reactivation	FN deposit inh
O=C(Nc1ccc(F)cc1)Nc1ccc2c(c1)[C@H]1C[C@@H](CC(=O)N3CCCCC3)O[C@H](CO)[C@H]1O2	.	-	.	-	-
O=C(C[C@@H]1CC[C@H](NC(=O)Nc2ccccc2F)[C@H](CO)O1)NCc1ccc(-c2ccccc2)cc1	-	-	.	-	.
O=C(N[C@H]1CC[C@@H](CCNS(=O)(=O)c2ccc(F)cc2)O[C@H]1CO)C1CCOCC1	-	38	.	-	.
O=C(C[C@@H]1C[C@@H]2c3cc(NC(=O)CC4CC4)ccc3O[C@@H]2[C@@H](CO)O1)NCc1cccc(F)c1	-	?	.	-	-
Cn1c2ccccc2c(=O)c2cc(C#Cc3ccsc3)ccc21	-	66.0	-	-	-
COc1ccc(CC(=O)Nc2ccc(/C(C)=N/NC(=O)c3ccc(OC)cc3OC)cc2)cc1	-	-	-	-	-
CCOC(=O)N/N=C/c1cc(C)n(-c2cccc3ccccc23)c1C	-	37	-	-	-
C[C@@H]1CN([C@H](C)CO)C(=O)c2cccc(NC(=O)Nc3ccccc3)c2O[C@H]1CN(C)Cc1ccc(C(=O)O)cc1	-	21.7	.	-	.
C[C@@H]1CN([C@H](C)CO)C(=O)c2cc(C#CC3CCCCC3)cnc2O[C@@H]1CN(C)C	.	.	.	-	-
COCC#Cc1ccc([C@@H]2[C@@H](CO)N3CCCCN(S(=O)(=O)c4ccccc4C)C[C@@H]23)cc1	-	-	.	-	.
CSc1nc2c(=S)[nH]c(=S)[nH]c2s1	-	87.3	-	-	-
CCCC#Cc1ccc([C@@H]2[C@H](CO)N3C(=O)CN(C(=O)Nc4cccc(F)c4)C[C@@H]23)cc1	-	-	.	-	-
Cc1noc(C)c1NC(=O)Nc1ccc2c(c1)CC(=O)N([C@@H](C)CO)C[C@@H](C)[C@@H](CN(C)S(=O)(=O)c1cccs1)O2	-	35.8	.	-	-
CN1c2ccc(Cl)cc2C(=O)NC1c1ccc([N+](=O)[O-])s1 (stereo not drawn)	-	45	-	-	-
CO[C@H]1CN(C)C(=O)c2ccc(NC(=O)NC(C)C)cc2OC[C@@H](C)N(Cc2ccccn2)C[C@@H]1C	-	-	.	-	-
C[C@@H]1CN([C@H](C)CO)C(=O)c2cc(-c3ccccc3F)cnc2O[C@H]1CN(C)C(=O)C1CC1	-	?	.	-	.
C[C@H]1CCCCO[C@H](CN(C)C(=O)Nc2ccc3c(c2)OCO3)[C@@H](C)CN([C@@H](C)CO)C(=O)c2cc(NS(=O)(=O)c3ccc(Cl)cc3)ccc2O1	-	52	.	-	-
C[C@H]1CN([C@@H](C)CO)C(=O)c2ccccc2-c2ccccc2CO[C@@H]1CN(C)S(=O)(=O)c1ccccc1	.	.	.	-	-
O=[N+]([O-])c1ccc(N2N=C(c3ccccc3)CC2c2ccccc2O)cc1 (stereo not drawn)	-	-	-	32.3	-
C[C@@H]1CCCCO[C@@H](CN(C)C(=O)Cc2ccccc2)[C@@H](C)CN([C@H](C)CO)C(=O)c2cc(NS(=O)(=O)c3ccc(F)cc3)ccc2O1	-	-	.	-	.
C[C@H](CO)N1C[C@H](C)[C@@H](CN(C)C(=O)Nc2ccccc2)Oc2c(NC(=O)NC3CCCCC3)cccc2C1=O	-	64	-	-	-
O=C1C=C(c2cccc(Br)c2)C[C@@H](c2ccc(Cl)cc2)C1	-	32	-	-	-
COCCNC(=O)C[C@H]1CC[C@H](NC(=O)NC2CCCC2)[C@H](CO)O1	-	-	.	-	-
O=C(CN1C(=O)S/C(=C\C=C\c2ccccc2)C1=O)Nc1ccc(C(=O)O)cc1	44	-	-	-	-
COCCn1c(C)cc(C(=O)CSc2nc3ccccc3c(=O)n2Cc2ccco2)c1C	-	23	-	-	-
SMILES	Casp6 inh	DENV2 CPE rescue	CaV13 ICDI inh	Xi reactivation	FN deposit inh
O=C(Nc1cccc(Cl)c1)N[C@H]1CC[C@@H](CCNC(=O)C2CCCC2)O[C@H]1CO	-	-	.	-	-
CC(C)[C@H]1COCc2cn(nn2)CCCCC(=O)N1	.	.	.	-	-
C/C=C/c1ccc([C@H]2[C@@H](CO)N(CC3CC3)[C@@H]2CNC(=O)NC(C)C)cc1	.	24.3	.	-	-
C=C(C)C(=O)N1CC2(CC(c3cccc(NC(=O)COc4ccc(Cl)cc4)c3)=NO2)C[C@@H]1C(N)=O (stereo partly drawn)	-	34	-	-	-
CCOC(=O)CN1C(=O)S/C(=C\c2ccc(-c3ccc(C(=O)O)c(Cl)c3)o2)C1=O	49	-	-	-	-
O=C(C[C@@H]1CC[C@@H](NC(=O)c2ccc(F)cc2)[C@@H](CO)O1)NCCc1ccncc1	-	23	.	-	.
COc1ccc(NC(=O)N[C@@H]2C=C[C@H](CC(=O)NC3CCCCC3)O[C@H]2CO)cc1	-	-	.	-	-
CO[C@@H]1CN(C)C(=O)c2cc(NC(=O)NC(C)C)ccc2OC[C@@H](C)N(C)C[C@H]1C	-	?	.	-	-
COc1cc(CN2CC3(CN(C(C)=O)C3)c3c([nH]c4cc(OC)ccc34)[C@@H]2CO)cc(OC)c1	.	.	.	-	.
Nc1ccc2oc(-c3ccccc3Cl)cc(=O)c2c1O	-	105	-	-	-
C[C@H]1CN([C@@H](C)CO)C(=O)c2cccc(NC(=O)C3CCCCC3)c2O[C@@H]1CN(C)Cc1ccc(C(=O)Nc2ccccc2N)cc1	-	80	.	-	-
COc1ccc(C2=NOC(C(=O)Nc3c(C)n(C)n(-c4ccccc4)c3=O)C2)cc1 (stereo not drawn)	-	-	-	-	-
COc1ccc(CN(C)C[C@@H]2OCCCC[C@H](C)Oc3ccc(NS(=O)(=O)c4cccs4)cc3C(=O)N([C@@H](C)CO)C[C@H]2C)cc1	-	-	.	-	.
C[C@@H]1CCCCO[C@@H](CN(C)C(=O)c2ccccc2)[C@@H](C)CN([C@@H](C)CO)C(=O)c2cc(NS(=O)(=O)c3ccc(Cl)cc3)ccc2O1	-	21	.	-	-
COc1cc2c(C#N)c(N3CCCC3)nc(N)c2c(N)n1	96.4!	?	-	-	-
O=C(N[C@H]1CC[C@H](CCNS(=O)(=O)Cc2ccccc2)O[C@H]1CO)c1ccc2c(c1)OCO2	-	-	.	-	-
O=C(O)c1cc(Nc2cc(Cl)c3nonc3c2[N+](=O)[O-])ccc1O	49	-	-	-	-
C/C=C/c1ccc([C@@H]2[C@@H](CN(CC)C(=O)CC)N(C(=O)C3CCC3)[C@H]2CO)cc1	.	24.8	.	-	-
Cc1ccc(-c2nc3ccc(Cl)cn3c2Cc2ccsc2)cc1	37.3	?	-	-	-
COC(=O)c1c(CC[C@@H](CO)NC(=O)N[C@H](Cc2ccccc2)Cn2cc(-c3ccccn3)nn2)oc(C(C)=O)c1C(=O)OC	-	31.0	.	.	.
C[C@H]1CN([C@@H](C)CO)C(=O)Cc2cc(NC(=O)CCC(F)(F)F)ccc2O[C@@H]1CN(C)C(=O)NC1CCCCC1	-	-	.	-	-
Cc1ccc(C(=O)OCC(=O)N(C)c2c(N)n(Cc3ccccc3)c(=O)[nH]c2=O)s1	-	36	-	-	-
C[C@H]1CN([C@@H](C)CO)C(=O)c2cccc(NC(=O)C3CCOCC3)c2O[C@@H]1CN(C)S(=O)(=O)c1cn(C)cn1	-	-	.	-	-

Screens deposited in PubChem BioAssay by Broad Institute.
